Measurements from different studies.
Lines come from different studies, so protocols differ.
Target: Myosin light chain kinase family member 4 (MYLK4, Homo sapiens, UniProt Q86YV6)
Residues used in one study (Q86YV6 1-388): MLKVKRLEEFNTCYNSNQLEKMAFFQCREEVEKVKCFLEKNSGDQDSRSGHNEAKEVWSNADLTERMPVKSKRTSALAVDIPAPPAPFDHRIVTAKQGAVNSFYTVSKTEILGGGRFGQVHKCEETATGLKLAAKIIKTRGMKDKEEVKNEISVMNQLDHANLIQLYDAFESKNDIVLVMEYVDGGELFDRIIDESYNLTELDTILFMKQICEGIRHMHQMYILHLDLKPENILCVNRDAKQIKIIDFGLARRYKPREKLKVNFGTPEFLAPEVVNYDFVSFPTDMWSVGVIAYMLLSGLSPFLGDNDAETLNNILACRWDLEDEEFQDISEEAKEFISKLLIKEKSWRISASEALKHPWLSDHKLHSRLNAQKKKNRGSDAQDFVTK

| Structure (SMILES) | effect on | action | method | concentration | measurement | result |
| --- | --- | --- | --- | --- | --- | --- |
| O=C(Nc1cnn(-c2csc(C(=O)NC3COC3)c2)c1)Nc1ccccc1Cl | enzyme activity | inhibitor | – | 5 µM | remaining activity | 85.2% |
| Nc1ncnc2occ(-c3ccc(NC(=O)Nc4cc(C(F)(F)F)ccc4F)cc3)c12 | enzyme activity | inhibitor | – | 20 µM | remaining activity | 48% |
| CCCOc1ccc([C@@H]2[C@@H](C(=O)O)[C@H](c3ccc4c(c3)OCO4)CN2CC(=O)Nc2c(CC)cccc2CC)cc1 | cell-free assay | – | competition with immobilised ligand | 1 µM | remaining binding | 100% |
| O=C(Nc1cnn(-c2csc(C(=O)NC3COC3)c2)c1)Nc1c(F)cccc1Cl | enzyme activity | inhibitor | – | 5 µM | remaining activity | 91.7% |
| Fc1cccc(-n2cnc3c(NCc4nc5c(F)c(F)ccc5[nH]4)nc(N4CCOCC4)nc32)c1 | binding | – | competition with immobilised ligand | 10 µM | binding vs control | 2.1% |
| Cc1ccc(C(=O)Nc2ccc(CN3CCN(C)CC3)c(C(F)(F)F)c2)cc1C#Cc1cnc2cccnn12 | enzyme activity | inhibitor | – | 23.5 nM | remaining activity | 92% |
| Nc1c(C(=O)NCc2ccc(C(=O)NCCCC3CCCCC3)cc2)cnn1-c1ccccc1 | cell-free assay | – | competition with immobilised ligand | 0.1 µM | remaining binding | 100% |
| O=[N+]([O-])c1cccc2[nH]c(CNc3nc(N4CCOCC4)nc4c3ncn4-c3ccsc3)nc12 | binding | – | competition with immobilised ligand | 10 µM | binding vs control | 2.6% |
